Published values from different studies.
Protocols differ between the studies behind these lines.
Target: Dual specificity mitogen-activated protein kinase kinase 5 (MAP2K5, Homo sapiens, UniProt Q13163)
One construct used (Q13163 1-448): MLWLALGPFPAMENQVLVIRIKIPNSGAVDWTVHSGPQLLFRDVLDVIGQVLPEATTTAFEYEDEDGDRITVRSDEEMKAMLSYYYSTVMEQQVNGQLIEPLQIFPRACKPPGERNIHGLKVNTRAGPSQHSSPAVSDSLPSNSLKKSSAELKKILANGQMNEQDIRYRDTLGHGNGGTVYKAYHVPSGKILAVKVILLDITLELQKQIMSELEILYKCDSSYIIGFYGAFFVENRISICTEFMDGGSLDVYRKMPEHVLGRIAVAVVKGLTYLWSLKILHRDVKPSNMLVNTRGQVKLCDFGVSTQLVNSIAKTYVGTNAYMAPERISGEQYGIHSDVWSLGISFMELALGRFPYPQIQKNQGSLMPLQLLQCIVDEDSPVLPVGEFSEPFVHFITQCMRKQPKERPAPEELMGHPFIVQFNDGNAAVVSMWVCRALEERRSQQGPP

O=C(Nc1cnn(-c2csc(C(=O)NC3COC3)c2)c1)Nc1ccccc1Cl — remaining activity (enzyme activity; inhibitor; 5 µM): 98.2%
Cc1ccc(C(=O)Nc2ccc(CN3CCN(C)CC3)c(C(F)(F)F)c2)cc1C#Cc1cnc2cccnn12 — remaining activity (enzyme activity; inhibitor; 23.5 nM): 2.4%
CC(C)(O)c1cncc(-c2nc3ccc(F)cc3n2C2CC2)c1 — remaining binding (cell-free assay; competition with immobilised ligand; 1 µM): 100%
CC(C)(C)c1nc(-c2cccc(NS(=O)(=O)c3c(F)cccc3F)c2F)c(-c2ccnc(N)n2)s1 — remaining activity (enzyme activity; inhibitor; radiometric; 1 µM): 90%
CCCCNc1ncc2c(-c3ccc(F)cc3)nn(C[C@H]3CC[C@H](N)CC3)c2n1 — inhibition (target engagement in cells; inhibitor; chemoproteomics; 20 mM): 83%
CC(C)(C)c1nc2c(s1)c1nc(N)ncc1c1ccc(NS(=O)(=O)c3c(F)cccc3F)c(F)c12 — remaining activity (enzyme activity; inhibitor; radiometric; 1 µM): 80%
COc1cccc2c(NCc3ccccc3)nc(-n3c(N)nc4ccccc43)nc12 — inhibition (target engagement in cells; inhibitor; chemoproteomics; 20 mM): 6.7%
Cc1sc(C(=O)NC2COC2)cc1-n1cc(NC(=O)Nc2c(F)cccc2Cl)cn1 — remaining activity (enzyme activity; inhibitor; 10 µM): 96.8%
CC1=C(C#N)C(c2ccc3c(c2)c(NC(=O)c2ccccc2C)nn3C)C(C#N)=C(C)N1 — remaining binding (cell-free assay; competition with immobilised ligand; 1 µM): 79%
Nc1ncnc2occ(-c3ccc(NC(=O)Nc4cc(C(F)(F)F)ccc4F)cc3)c12 — remaining signal (cell-free assay; inhibitor; 20 µM): 0.15%
